ChEMBL document CHEMBL1131203, “Second generation "peptoid" CCK-B receptor antagonists: identification and development of N-(adamantyloxycarbonyl)-alpha-methyl-(R)-tryptophan derivative (CI-1015) with an improved pharmacokinetic profile” (J Med Chem, 1998)
Active and inactive are the calls of the source. No cut-off for these calls is given here.

Key:
[1] = Pharmacokinetic parameter AUC was evaluated in 0.5% methylcellulose suspension at a dose of 20 mg/kg orally; format: ADME, organism-based; set-up: dose 20 mg/kg, route oral; details: in vivo, po
Outline: (§1)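 Fasted male Wistar rats, groups of 3–4, given a single oral 20 mg/kg dose in the stated vehicle. Heparinized plasma was collected from an implanted jugular-vein cannula at serial times out to 24 h, kept frozen, and assayed by validated HPLC-fluorescence. Cmax, tmax, AUC(0–∞) and terminal t1/2 were obtained by noncompartmental analysis. Values are means (%RSD).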

[2] = Pharmacokinetic parameter tmax evaluated in 0.5% methylcellulose suspension at a dose of 20 mg/kg orally; format: ADME, organism-based; set-up: dose 20 mg/kg, route oral; details: in vivo, po; outline: as §1
[3] = Pharmacokinetic parameter tmax was evaluated in HP-beta-CD solution at a dose of 20 mg/kg orally; format: ADME, organism-based; set-up: dose 20 mg/kg, route oral; details: in vivo, po; outline: as §1
[4] = Ratio of IC50 towards CCK-A receptor and CCK-B receptor
[5] = Absolute oral bioavailability was evaluated in DMA:H2O solution at a dose of 20 mg/kg orally; format: ADME, organism-based; details: eutheria, in vivo
Outline: (§2)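 Fasted male Wistar rats, groups of 3–4, given a single 20 mg/kg dose po or iv in the stated vehicle. Heparinized plasma was drawn from a jugular-vein cannula at serial times out to 24 h and assayed by validated HPLC-fluorescence. Absolute bioavailability is the dose-normalized ratio of AUC after po dosing to AUC after iv dosing.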

[6] = Pharmacokinetic parameter AUC was evaluated in 100% PEG solution at a dose of 20 mg/kg orally; format: ADME, organism-based; set-up: dose 20 mg/kg, route oral; details: in vivo, po; outline: as §1
[7] = Maximum plasma concentration evaluated in HP-beta-CD solution at a dose of 20 mg/kg orally; format: ADME, organism-based; set-up: dose 20 mg/kg, route oral; details: po; outline: as §1
[8] = tested on: Mus musculus; experiment: Concentration in forebrain after intravenous injection evaluated after 5 min. at a dose of 1 mg/kg; format: functional
Outline: (§3)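 Ex vivo binding: mice were dosed iv with compound or vehicle, given either as saline or as 10% EtOH–60% propylene glycol–30% saline. Forebrains were taken at 5, 10 or 20 min, homogenized in HEPES buffer with bacitracin at pH 7.2, and incubated with 50 pM [125I]BH-CCK8s for 2 h at 22 °C. After filtration, bound radioligand was gamma-counted and read against calibration curves prepared in vehicle tissue. Detection limit was about 1 pmol/forebrain. n = 3–13.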

[9] = Maximum plasma concentration was evaluated in 0.5% methylcellulose suspension at a dose of 20 mg/kg orally; format: ADME, organism-based; set-up: dose 20 mg/kg, route oral; details: po; outline: as §1
[10] = Absolute oral bioavailability was evaluated in 100% PEG solution at a dose of 20 mg/kg orally; format: ADME, organism-based; details: eutheria, in vivo; outline: as §2
[11] = tested on: Mus musculus; experiment: Concentration in forebrain after intravenous injection evaluated after 10 min. at a dose of 1 mg/kg; format: functional; outline: as §3
[12] = Pharmacokinetic parameter AUC was evaluated in HP-beta-CD solution at a dose of 20 mg/kg orally; format: ADME, organism-based; set-up: dose 20 mg/kg, route oral; details: in vivo, po; outline: as §1
[13] = Pharmacokinetic parameter half-life was evaluated in 100% PEG solution; format: ADME, organism-based; details: in vivo; outline: as §1
[14] = target: T1, Cholecystokinin receptor type A (Rattus norvegicus, UniProt P30551); experiment: Inhibitory concentration against radioligand [125I]Bolton-Hunter labeled CCK-8 to cholecystokinin type A receptor in the rat pancreas
T1 sequence (P30551 whole entry): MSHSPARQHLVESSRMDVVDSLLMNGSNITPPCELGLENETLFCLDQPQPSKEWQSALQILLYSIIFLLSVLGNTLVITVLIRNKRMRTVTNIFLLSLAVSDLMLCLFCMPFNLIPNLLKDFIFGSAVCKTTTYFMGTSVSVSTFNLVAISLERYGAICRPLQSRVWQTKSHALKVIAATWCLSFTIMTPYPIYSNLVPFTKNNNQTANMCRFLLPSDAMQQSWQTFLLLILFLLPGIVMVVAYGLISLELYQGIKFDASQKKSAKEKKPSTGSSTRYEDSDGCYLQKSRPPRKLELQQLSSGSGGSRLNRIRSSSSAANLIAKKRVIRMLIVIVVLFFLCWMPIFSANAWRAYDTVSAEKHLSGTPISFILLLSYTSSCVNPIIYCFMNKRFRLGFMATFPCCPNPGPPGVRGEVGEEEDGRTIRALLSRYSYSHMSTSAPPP

[15] = Pharmacokinetic parameter AUC was evaluated in DMA:H2O solution at a dose of 20 mg/kg orally; format: ADME, organism-based; set-up: dose 20 mg/kg, route oral; details: in vivo, po; outline: as §1
[16] = Oral bioavailability (dosed in HP-beta-CD solution) (dose 20 mg/kg p.o.); format: ADME, organism-based; details: eutheria, in vivo; outline: as §2
[17] = Pharmacokinetic parameter tmax was evaluated in DMA:H2O solution at a dose of 20 mg/kg orally; format: ADME, organism-based; set-up: dose 20 mg/kg, route oral; details: in vivo, po; outline: as §1
[18] = Maximum plasma concentration evaluated in 100% PEG solution at a dose of 20 mg/kg orally; format: ADME, organism-based; set-up: dose 20 mg/kg, route oral; details: po; outline: as §1
[19] = Pharmacokinetic parameter half-life was evaluated in HP-beta-CD solution at a dose of 20 mg/kg orally; format: ADME, organism-based; set-up: dose 20 mg/kg, route oral; details: in vivo, po; outline: as §1
[20] = Pharmacokinetic parameter half-life was evaluated in DMA:H2O solution at a dose of 20 mg/kg orally; format: ADME, organism-based; set-up: dose 20 mg/kg, route oral; details: in vivo, po; outline: as §1
[21] = target: T2, Gastrin/cholecystokinin type B receptor (Mus musculus, UniProt P56481); experiment: Inhibitory concentration against radioligand [125I]Bolton-Hunter labeled CCK-8 to cholecystokinin type B receptor in the mouse cerebral cortex; format: tissue-based
T2 sequence (P56481 whole entry): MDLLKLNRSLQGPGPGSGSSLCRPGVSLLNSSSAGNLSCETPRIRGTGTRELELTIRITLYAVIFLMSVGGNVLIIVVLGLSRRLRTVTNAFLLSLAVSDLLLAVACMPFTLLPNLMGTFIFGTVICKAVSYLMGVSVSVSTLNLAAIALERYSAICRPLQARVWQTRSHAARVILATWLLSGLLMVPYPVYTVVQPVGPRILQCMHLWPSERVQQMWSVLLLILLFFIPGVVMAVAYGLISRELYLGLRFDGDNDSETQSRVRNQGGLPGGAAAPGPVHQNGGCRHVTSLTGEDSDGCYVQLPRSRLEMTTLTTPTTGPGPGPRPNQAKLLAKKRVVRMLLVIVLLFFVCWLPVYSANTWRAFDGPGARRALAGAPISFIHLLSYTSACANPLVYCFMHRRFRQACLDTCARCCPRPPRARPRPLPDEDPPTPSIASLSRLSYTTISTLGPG

[22] = tested on: Mus musculus; experiment: Concentration in forebrain after intravenous injection evaluated after 20 min. at a dose of 1 mg/kg; format: functional; outline: as §3
[23] = Absolute oral bioavailability evaluated in 0.5% methylcellulose suspentionat a dose of 20 mg/kg orally; format: ADME, organism-based; details: eutheria, in vivo; outline: as §2
[24] = Pharmacokinetic parameter tmax was evaluated in 100% PEG solution at a dose of 20 mg/kg orally; format: ADME, organism-based; set-up: dose 20 mg/kg, route oral; details: in vivo, po; outline: as §1
[25] = Maximum plasma concentration was evaluated in DMA:H2O solution at a dose of 20 mg/kg orally; format: ADME, organism-based; set-up: dose 20 mg/kg, route oral; details: po; outline: as §1
[26] = Maximum plasma concentration was evaluated in saline solution at a dose of 20 mg/kg orally; format: ADME, organism-based; set-up: dose 20 mg/kg, route oral; details: po; outline: as §1
[27] = Pharmacokinetic parameter tmax was evaluated in saline solution at a dose of 20 mg/kg orally; format: ADME, organism-based; set-up: dose 20 mg/kg, route oral; details: in vivo, po; outline: as §1
[28] = Absolute oral bioavailability was evaluated in saline solution at a dose of 20 mg/kg orally; format: ADME, organism-based; details: eutheria, in vivo; outline: as §2
[29] = Pharmacokinetic parameter AUC was evaluated in saline solution at a dose of 20 mg/kg orally; format: ADME, organism-based; set-up: dose 20 mg/kg, route oral; details: in vivo, po; outline: as §1
[30] = tested on: Mus musculus; experiment: Concentration in forebrain after intravenous injection evaluated after 5 min. at a dose of 10 mg/kg; format: functional; outline: as §3
[31] = Absolute oral bioavailability was evaluated in Hp-beta-CD solution at a dose of 20 mg/kg orally; format: ADME, organism-based; details: eutheria, in vivo; outline: as §2
[32] = tested on: Mus musculus; experiment: Concentration in forebrain after intravenous injection evaluated after 10 min. at a dose of 10 mg/kg; Below low level of detection; format: functional, organism-based; set-up: dose 10 mg/kg; outline: as §3
[33] = Pharmacokinetic parameter AUC was evaluated in Hp-beta-CD solution; format: ADME; outline: as §1
[34] = tested on: Mus musculus; experiment: Concentration in forebrain after intravenous injection evaluated after 20 min. at a dose of 10 mg/kg; format: functional; outline: as §3
[35] = Maximum plasma concentration was evaluated in Hp-beta-CD solution at a dose of 20 mg/kg orally; format: ADME, organism-based; set-up: dose 20 mg/kg, route oral; details: po; outline: as §1
[36] = Pharmacokinetic parameter tmax was evaluated in Hp-beta-CD solution at a dose of 20 mg/kg orally; format: ADME, organism-based; set-up: dose 20 mg/kg, route oral; details: in vivo, po; outline: as §1

C[C@](Cc1c[nH]c2ccccc12)(NC(=O)OC1C2CC3CC(C2)CC1C3)C(=O)N[C@H](CO)Cc1ccccc1 (stereo partly specified)
AUC [1]: 188 ng·h/mL | Tmax [2]: 2.9 h | Tmax [3]: 0.9 h | Ratio [4]: 123 | bioavailability [5]: 9.6% | AUC [6]: 886 ng·h/mL | Cmax [7]: 416 ng/mL | Brain level [8]: 40 pmol/forebrain | Cmax [9]: 42 ng/mL | bioavailability [10]: 9.6% | Brain level [11]: 68 pmol/forebrain | AUC [12]: 1440 ng·h/mL | half-life [13]: 1.1 h | IC50 [14]: 780 nM | AUC [15]: 890 ng·h/mL | bioavailability [16]: 16% | Tmax [17]: 1.2 h | Cmax [18]: 167 ng/mL | half-life [19]: 1.5 h | half-life [20]: 2.3 h | IC50 [21]: 6.3 nM | Brain level [22]: 43 pmol/forebrain | bioavailability [23]: 2% | Tmax [24]: 2.8 h | Cmax [25]: 212 ng/mL

C[C@](Cc1c[nH]c2ccccc12)(NC(=O)OC1[C@H]2C[C@@H]3C[C@@H](C[C@H]1C3)C2)C(=O)NC[C@H](NC(=O)CCC(=O)O)c1ccccc1 (stereo partly specified) [CI-988]
Cmax [26]: 32 ng/mL | Tmax [27]: 2.3 h | bioavailability [28]: 3.2% | AUC [29]: 134 ng·h/mL | Brain level [30]: 10 pmol/forebrain | bioavailability [31]: < 1% | Brain level [32]: inactive | AUC [33]: 2.3 ng·h/mL | Brain level [34]: 8 pmol/forebrain | Cmax [35]: 5 ng/mL | Tmax [36]: 0.25 h
